Experimental data taken from ChEMBL document CHEMBL5661979, “Pharmacological inhibition of BMK1 suppresses tumor growth through promyelocytic leukemia protein” (Cancer Cell, 2010).

What was measured:
Ephrin type-B receptor 4 = Ephrin type-B receptor 4 (Homo sapiens, UniProt P54760); assay: Inhibition of EphB4 in human HeLa cells lysate pre incubated for 15 mins followed by ADP acyl phosphate probe addition and measured after 10 mins by LC-MS/MS analysis; format: subcellular
RPS6KA1/RPS6KA2/RPS6KA3 [1] = target: T1, RPS6KA1/RPS6KA2/RPS6KA3 (Homo sapiens, UniProt P51812+Q15349+Q15418); assay: Inhibition of RSK1/2/3 in human HeLa cells lysate at 10 uM pre incubated for 15 mins followed by ATP acyl phosphate probe addition and measured after 10 mins by LC-MS/MS analysis relative to control; format: subcellular; conditions: time 25.0 min
T1 sequence (P51812 whole entry, looked up, the tested form may be a part): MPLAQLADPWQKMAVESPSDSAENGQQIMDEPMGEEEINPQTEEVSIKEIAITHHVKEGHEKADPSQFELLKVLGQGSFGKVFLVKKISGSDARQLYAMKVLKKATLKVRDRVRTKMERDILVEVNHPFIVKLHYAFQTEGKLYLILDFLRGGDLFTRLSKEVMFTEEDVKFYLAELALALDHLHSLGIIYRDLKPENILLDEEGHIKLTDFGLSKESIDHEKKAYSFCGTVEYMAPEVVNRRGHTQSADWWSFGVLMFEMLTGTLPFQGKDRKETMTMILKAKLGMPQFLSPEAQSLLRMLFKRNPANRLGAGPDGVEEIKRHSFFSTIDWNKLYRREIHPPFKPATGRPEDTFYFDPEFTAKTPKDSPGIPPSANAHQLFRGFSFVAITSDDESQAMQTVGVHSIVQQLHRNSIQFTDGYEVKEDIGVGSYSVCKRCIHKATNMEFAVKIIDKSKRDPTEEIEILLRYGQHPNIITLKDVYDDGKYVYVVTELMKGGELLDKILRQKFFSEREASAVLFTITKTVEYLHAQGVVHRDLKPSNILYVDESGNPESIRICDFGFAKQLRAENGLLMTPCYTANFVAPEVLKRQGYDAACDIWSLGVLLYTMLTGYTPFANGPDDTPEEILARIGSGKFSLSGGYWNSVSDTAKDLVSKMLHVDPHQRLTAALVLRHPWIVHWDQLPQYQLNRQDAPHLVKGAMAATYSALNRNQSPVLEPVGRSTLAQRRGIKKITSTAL
T1 sequence (Q15349 whole entry, looked up, the tested form may be a part): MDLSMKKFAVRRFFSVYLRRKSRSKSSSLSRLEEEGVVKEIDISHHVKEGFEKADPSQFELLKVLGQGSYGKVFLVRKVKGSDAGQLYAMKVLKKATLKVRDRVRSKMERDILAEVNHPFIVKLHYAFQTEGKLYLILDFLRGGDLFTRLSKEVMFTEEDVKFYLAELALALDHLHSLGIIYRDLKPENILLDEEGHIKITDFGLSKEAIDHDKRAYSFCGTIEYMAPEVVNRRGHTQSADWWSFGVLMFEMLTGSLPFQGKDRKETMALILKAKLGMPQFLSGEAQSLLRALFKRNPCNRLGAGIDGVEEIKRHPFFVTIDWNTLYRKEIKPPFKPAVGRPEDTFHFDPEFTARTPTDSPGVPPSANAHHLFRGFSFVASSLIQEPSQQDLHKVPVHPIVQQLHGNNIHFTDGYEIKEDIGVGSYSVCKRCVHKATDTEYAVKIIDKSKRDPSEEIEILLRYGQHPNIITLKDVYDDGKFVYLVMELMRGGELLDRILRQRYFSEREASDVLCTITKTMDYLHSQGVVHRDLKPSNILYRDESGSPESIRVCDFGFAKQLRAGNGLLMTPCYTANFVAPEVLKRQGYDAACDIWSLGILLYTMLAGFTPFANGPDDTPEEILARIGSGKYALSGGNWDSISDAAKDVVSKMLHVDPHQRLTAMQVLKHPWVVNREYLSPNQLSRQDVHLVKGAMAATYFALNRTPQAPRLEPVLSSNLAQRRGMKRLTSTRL
T1 sequence (Q15418 whole entry, looked up, the tested form may be a part): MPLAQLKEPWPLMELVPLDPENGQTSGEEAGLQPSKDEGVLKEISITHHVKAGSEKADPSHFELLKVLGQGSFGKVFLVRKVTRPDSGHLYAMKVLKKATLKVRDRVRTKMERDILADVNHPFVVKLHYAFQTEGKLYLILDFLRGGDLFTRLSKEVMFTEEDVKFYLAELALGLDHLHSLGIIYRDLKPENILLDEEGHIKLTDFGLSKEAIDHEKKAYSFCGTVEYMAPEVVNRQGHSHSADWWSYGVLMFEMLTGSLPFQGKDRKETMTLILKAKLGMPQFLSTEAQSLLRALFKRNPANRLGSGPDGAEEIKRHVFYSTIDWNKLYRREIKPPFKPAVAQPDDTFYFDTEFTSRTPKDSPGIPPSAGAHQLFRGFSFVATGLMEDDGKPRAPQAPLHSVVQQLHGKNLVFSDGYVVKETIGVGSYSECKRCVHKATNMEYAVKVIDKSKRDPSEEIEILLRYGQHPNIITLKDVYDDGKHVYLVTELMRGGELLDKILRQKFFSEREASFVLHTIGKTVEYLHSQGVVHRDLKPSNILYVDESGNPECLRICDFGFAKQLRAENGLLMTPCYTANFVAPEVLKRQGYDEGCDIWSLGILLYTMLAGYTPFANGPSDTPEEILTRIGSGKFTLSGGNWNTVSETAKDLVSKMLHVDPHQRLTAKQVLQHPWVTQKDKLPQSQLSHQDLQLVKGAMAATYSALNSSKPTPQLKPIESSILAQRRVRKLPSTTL

[2] = target: T2, Ribosomal protein S6 kinase alpha-3 (Homo sapiens, UniProt P51812); assay: Inhibition of RSK2 domain 1 in human HeLa cells lysate at 50 uM pre incubated for 15 mins followed by ADP acyl phosphate probe addition and measured after 10 mins by LC-MS/MS analysis relative to control; format: subcellular; conditions: time 25.0 min
T2 sequence (P51812 whole entry, the tested form may be a part): as the sequence (P51812 whole entry, looked up, the tested form may be a part) above

RPS6KA1/RPS6KA2/RPS6KA3 [3] = target: T1, RPS6KA1/RPS6KA2/RPS6KA3; assay: Inhibition of RSK1/2/3 in human HeLa cells lysate at 2 uM pre incubated for 15 mins followed by ATP acyl phosphate probe addition and measured after 10 mins by LC-MS/MS analysis relative to control; format: subcellular; conditions: time 25.0 min
[4] = target: T3, Serine/threonine-protein kinase tousled-like 2 (Homo sapiens, UniProt Q86UE8); assay: Inhibition of TLK2 in human HeLa cells lysate pre incubated for 15 mins followed by ADP acyl phosphate probe addition and measured after 10 mins by LC-MS/MS analysis; format: subcellular
[5] = target: T4, Phosphatidylinositol 5-phosphate 4-kinase type-2 alpha (Homo sapiens, UniProt P48426); assay: Inhibition of PIP5K2A in human HeLa cells lysate pre incubated for 15 mins followed by ADP acyl phosphate probe addition and measured after 10 mins by LC-MS/MS analysis; format: subcellular
T4 sequence (P48426 whole entry): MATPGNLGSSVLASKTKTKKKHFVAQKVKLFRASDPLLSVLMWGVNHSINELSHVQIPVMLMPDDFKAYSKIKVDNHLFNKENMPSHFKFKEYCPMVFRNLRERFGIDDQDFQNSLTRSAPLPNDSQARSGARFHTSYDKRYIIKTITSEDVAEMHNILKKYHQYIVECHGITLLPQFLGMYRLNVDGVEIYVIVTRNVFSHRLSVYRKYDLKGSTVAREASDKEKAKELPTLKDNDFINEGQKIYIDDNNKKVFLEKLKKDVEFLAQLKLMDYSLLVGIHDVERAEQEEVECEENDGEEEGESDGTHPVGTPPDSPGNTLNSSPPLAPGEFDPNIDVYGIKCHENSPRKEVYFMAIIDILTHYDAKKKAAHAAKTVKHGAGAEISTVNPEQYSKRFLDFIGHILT

[6] = target: T2, Ribosomal protein S6 kinase alpha-3; assay: Inhibition of RSK2 domain 1 active form in human HeLa cells lysate at 10 uM pre incubated for 15 mins followed by ATP acyl phosphate probe addition and measured after 10 mins by LC-MS/MS analysis relative to control; format: subcellular; conditions: time 25.0 min
[7] = Inhibition of MST4/YSK1 in human HeLa cells lysate at 10 uM pre incubated for 15 mins followed by ATP acyl phosphate probe addition and measured after 10 mins by LC-MS/MS analysis relative to control; conditions: 25 min, condition cancer
[8] = target: Transcription intermediary factor 1-beta (Homo sapiens, UniProt Q13263); assay: Inhibition of TIF1b in human HeLa cells lysate pre incubated for 15 mins followed by ATP acyl phosphate probe addition and measured after 10 mins by LC-MS/MS analysis; format: subcellular
[9] = target: T3, Serine/threonine-protein kinase tousled-like 2; assay: Inhibition of TLK2 in human HeLa cells lysate at 10 uM pre incubated for 15 mins followed by ADP acyl phosphate probe addition and measured after 10 mins by LC-MS/MS analysis relative to control; format: subcellular; conditions: time 25.0 min
[10] = Inhibition of CK1g1/g2/g3 in human HeLa cells lysate at 2 uM pre incubated for 15 mins followed by ADP acyl phosphate probe addition and measured after 10 mins by LC-MS/MS analysis relative to control; conditions: 25 min, condition cancer
[11] = target: Interferon-induced, double-stranded RNA-activated protein kinase (Homo sapiens, UniProt P19525); assay: Inhibition of PKR in human HeLa cells lysate at 10 uM pre incubated for 15 mins followed by ATP acyl phosphate probe addition and measured after 10 mins by LC-MS/MS analysis relative to control; format: subcellular; conditions: time 25.0 min
[12] = Inhibition of NEK6/7 in human HeLa cells lysate at 50 uM pre incubated for 15 mins followed by ADP acyl phosphate probe addition and measured after 10 mins by LC-MS/MS analysis relative to control; conditions: 25 min, condition cancer
[13] = target: Cyclin-dependent kinase 9 (Homo sapiens, UniProt P50750); assay: Inhibition of CDK9 in human HeLa cells lysate at 2 uM pre incubated for 15 mins followed by ATP acyl phosphate probe addition and measured after 10 mins by LC-MS/MS analysis relative to control; format: subcellular; conditions: time 25.0 min
Sequence of Cyclin-dependent kinase 9 (P50750 whole entry, the tested form may be a part): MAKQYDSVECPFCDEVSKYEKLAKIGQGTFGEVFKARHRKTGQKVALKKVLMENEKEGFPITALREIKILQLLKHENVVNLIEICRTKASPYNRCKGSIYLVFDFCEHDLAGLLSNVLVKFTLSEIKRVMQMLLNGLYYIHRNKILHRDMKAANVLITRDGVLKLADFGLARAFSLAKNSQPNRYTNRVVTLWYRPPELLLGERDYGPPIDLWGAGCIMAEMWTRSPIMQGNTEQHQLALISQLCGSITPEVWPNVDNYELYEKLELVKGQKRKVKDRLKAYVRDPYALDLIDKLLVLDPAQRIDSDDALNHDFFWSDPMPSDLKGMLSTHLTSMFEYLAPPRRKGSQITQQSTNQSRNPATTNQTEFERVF
Procedure, shortened: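 KiNativ profiling in HeLa lysate (5 mg/mL total protein). Lysate incubated 15 min with inhibitor at 50, 10, 2, 0.8 or 0 μM. ATP or ADP acylphosphate probe then added (5 μM final) and reacted 10 min. Reaction stopped with urea and analysed by targeted MS, using up to four fragment ions per kinase peptide-probe conjugate. % inhibition taken against untreated lysate. Run in duplicate.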

[14] = target: Ribosomal protein S6 kinase beta-1 (Homo sapiens, UniProt P23443); assay: Inhibition of P70S6K in human HeLa cells lysate pre incubated for 15 mins followed by ATP acyl phosphate probe addition and measured after 10 mins by LC-MS/MS analysis; format: subcellular
Sequence of Ribosomal protein S6 kinase beta-1 (P23443 whole entry): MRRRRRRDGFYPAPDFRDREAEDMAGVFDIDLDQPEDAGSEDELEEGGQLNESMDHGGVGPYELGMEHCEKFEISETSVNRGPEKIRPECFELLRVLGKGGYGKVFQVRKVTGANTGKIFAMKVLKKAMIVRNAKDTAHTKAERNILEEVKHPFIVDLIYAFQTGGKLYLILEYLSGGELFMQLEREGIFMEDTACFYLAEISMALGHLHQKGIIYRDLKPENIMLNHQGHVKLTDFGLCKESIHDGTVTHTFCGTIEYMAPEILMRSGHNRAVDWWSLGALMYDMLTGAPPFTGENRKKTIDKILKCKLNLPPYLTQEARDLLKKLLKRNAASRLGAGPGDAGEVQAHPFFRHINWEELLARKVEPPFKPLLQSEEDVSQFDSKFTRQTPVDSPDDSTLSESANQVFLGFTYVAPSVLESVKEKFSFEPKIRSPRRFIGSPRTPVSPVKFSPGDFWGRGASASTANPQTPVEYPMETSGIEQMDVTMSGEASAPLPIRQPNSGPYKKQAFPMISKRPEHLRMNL

[15] = Inhibition of SRC/FYN/YES in human HeLa cells lysate at 50 uM pre incubated for 15 mins followed by ATP acyl phosphate probe addition and measured after 10 mins by LC-MS/MS analysis relative to control; conditions: 25 min, condition cancer
Wee1-like protein kinase = Wee1-like protein kinase (Homo sapiens, UniProt P30291); assay: Inhibition of Wee1 in human HeLa cells lysate pre incubated for 15 mins followed by ATP acyl phosphate probe addition and measured after 10 mins by LC-MS/MS analysis; format: subcellular
Sequence of Wee1-like protein kinase (P30291 whole entry, canonical isoform): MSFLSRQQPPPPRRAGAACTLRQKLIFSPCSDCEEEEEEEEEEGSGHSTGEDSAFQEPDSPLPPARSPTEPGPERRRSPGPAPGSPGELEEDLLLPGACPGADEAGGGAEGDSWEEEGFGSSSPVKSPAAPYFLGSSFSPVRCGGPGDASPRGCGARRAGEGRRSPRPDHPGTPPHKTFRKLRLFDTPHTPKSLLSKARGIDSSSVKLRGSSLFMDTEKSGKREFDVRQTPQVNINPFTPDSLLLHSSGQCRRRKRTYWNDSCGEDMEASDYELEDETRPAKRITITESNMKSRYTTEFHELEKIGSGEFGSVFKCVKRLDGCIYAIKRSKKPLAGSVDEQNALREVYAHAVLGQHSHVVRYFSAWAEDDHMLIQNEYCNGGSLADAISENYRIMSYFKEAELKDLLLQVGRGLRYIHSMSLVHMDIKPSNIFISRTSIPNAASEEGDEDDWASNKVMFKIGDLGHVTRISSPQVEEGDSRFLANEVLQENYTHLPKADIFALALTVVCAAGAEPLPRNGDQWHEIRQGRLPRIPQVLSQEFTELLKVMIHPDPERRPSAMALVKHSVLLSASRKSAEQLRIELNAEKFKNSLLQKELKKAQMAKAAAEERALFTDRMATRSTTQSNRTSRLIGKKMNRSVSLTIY

[16] = target: Glycogen synthase kinase-3 beta (Homo sapiens, UniProt P49841); assay: Inhibition of GSK3B isoform 2 in human HeLa cells lysate at 2 uM pre incubated for 15 mins followed by ATP acyl phosphate probe addition and measured after 10 mins by LC-MS/MS analysis relative to control; format: subcellular; conditions: time 25.0 min
Sequence of Glycogen synthase kinase-3 beta (P49841 whole entry, looked up, canonical isoform): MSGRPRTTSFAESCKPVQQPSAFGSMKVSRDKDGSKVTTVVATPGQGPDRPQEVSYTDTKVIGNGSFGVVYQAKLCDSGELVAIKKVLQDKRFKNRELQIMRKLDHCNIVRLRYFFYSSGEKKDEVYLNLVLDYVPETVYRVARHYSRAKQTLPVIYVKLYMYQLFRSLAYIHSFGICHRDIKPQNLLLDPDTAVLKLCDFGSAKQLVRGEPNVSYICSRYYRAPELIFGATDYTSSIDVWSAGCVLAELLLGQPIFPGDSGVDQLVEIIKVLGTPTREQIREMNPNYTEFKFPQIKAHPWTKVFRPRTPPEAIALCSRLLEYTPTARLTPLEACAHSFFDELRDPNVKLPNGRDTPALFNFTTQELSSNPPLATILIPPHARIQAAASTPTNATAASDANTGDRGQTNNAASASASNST

[17] = target: Serine/threonine-protein kinase 24 (Homo sapiens, UniProt Q9Y6E0); assay: Inhibition of MST3 in human HeLa cells lysate at 10 uM pre incubated for 15 mins followed by ATP acyl phosphate probe addition and measured after 10 mins by LC-MS/MS analysis relative to control; format: subcellular; conditions: time 25.0 min
Sequence of Serine/threonine-protein kinase 24 (Q9Y6E0 whole entry, looked up, the tested form may be a part): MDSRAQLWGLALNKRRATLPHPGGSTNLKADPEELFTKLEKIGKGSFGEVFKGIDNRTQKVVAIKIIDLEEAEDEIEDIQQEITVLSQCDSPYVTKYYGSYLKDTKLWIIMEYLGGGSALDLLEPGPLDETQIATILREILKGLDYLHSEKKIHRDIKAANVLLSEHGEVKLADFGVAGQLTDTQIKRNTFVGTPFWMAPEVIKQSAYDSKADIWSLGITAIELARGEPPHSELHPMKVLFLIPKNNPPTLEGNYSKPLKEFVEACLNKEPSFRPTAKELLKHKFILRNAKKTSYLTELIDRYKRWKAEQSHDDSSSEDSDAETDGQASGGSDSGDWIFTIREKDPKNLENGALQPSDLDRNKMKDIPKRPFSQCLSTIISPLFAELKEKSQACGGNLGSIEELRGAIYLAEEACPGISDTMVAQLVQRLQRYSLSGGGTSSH

[18] = target: Ribosomal protein S6 kinase alpha-1 (Homo sapiens, UniProt Q15418); assay: Inhibition of RSK1 domain 2 K2 site in human HeLa cells lysate at 10 uM pre incubated for 15 mins followed by ADP acyl phosphate probe addition and measured after 10 mins by LC-MS/MS analysis relative to control; format: subcellular; conditions: time 25.0 min
Sequence of Ribosomal protein S6 kinase alpha-1 (Q15418 whole entry, the tested form may be a part): as the sequence (Q15418 whole entry, looked up, the tested form may be a part) above

[19] = target: Serine/threonine-protein kinase LATS1 (Homo sapiens) (UniProt O95835); assay: Inhibition of LATS1 in human HeLa cells lysate at 2 uM pre incubated for 15 mins followed by ATP acyl phosphate probe addition and measured after 10 mins by LC-MS/MS analysis relative to control; format: subcellular; conditions: time 25.0 min
Activated CDC42 kinase 1 = Activated CDC42 kinase 1 (Homo sapiens, UniProt Q07912); assay: Inhibition of TNK2 (unknown origin) assessed as remaining activity at 10 uM by ATP-competition binding assay relative to control

Question: What does the source list for CCOc1cc(N2CCC(O)CC2)ccc1Nc1ncc2c(n1)N(C)c1ccccc1C(=O)N2C?
Answer: IC50 (Ephrin type-B receptor 4): > 50 µM; inhibition (RPS6KA1/RPS6KA2/RPS6KA3 [1]): -7.4%; inhibition [2]: -4.3%; inhibition (RPS6KA1/RPS6KA2/RPS6KA3 [3]): 11.6%; IC50 [4]: > 50 µM; IC50 [5]: > 50 µM; inhibition [6]: -6.5%; inhibition at 10 µM [7]: 5.1%; IC50 [8]: > 50 µM; inhibition [9]: 0.4%; inhibition at 2 µM [10]: 61.7%; inhibition [11]: -2.3%; inhibition at 50 µM [12]: 5.6%; inhibition [13]: 11.6%; IC50 [14]: > 50 µM; inhibition at 50 µM [15]: -27.1%; IC50 (Wee1-like protein kinase): > 50 µM; inhibition [16]: 7.8%; inhibition [17]: -7.7%; inhibition [18]: 5.4%; inhibition [19]: 5.7%; Activity (Activated CDC42 kinase 1): 17%
